Compounds with a hit are over-represented: about 2.9% of the library has one in this group of screens.
SENP1 inh: inhibitors of human SENP1 SUMO protease catalytic domain; recombinant SENP1 catalytic domain, CyPet-SUMO1-YPet FRET cleavage; inhibition, % at 10 µM; hit rate 0.21% among 360,000; AID 624204;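 active means inhibition at least 30% at 10 µM, raw YFP signal under a set limit, fluorescence ratio 0.5 to 1.5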
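system = hSENP1 catalytic domain, recombinant | reagent = SFCypet-SUMO1-SFYpet substrate at 25 nM | doses = one dose per compound, 10 µM, 0.5% DMSO | incubation = enzyme reaction for 50 min at room temperature, dark | measured by = FRET, CFP and YFP emission | controls = no-enzyme low, enzyme-DMSO high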
SENP8 block-1: SENP8 protease inhibition; purified SENP8, Z-RLRGG-aminoluciferin cleavage, luminescence; inhibition, % at 10 µM; hit rate 1.2% among 330,000; in the data active means inhibition above about 50%
SENP6 block: inhibitors of human SENP6 protease. Q9GZR1. Recombinant SENP6 catalytic domain, aminoluciferin luminescence. inhibition, % at 10 µM. hit rate 1.8% among 330,000. AID 2599;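 active means inhibition above about 50% at the single tested dose, limit read from the data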
SENP7 inh: SENP7 protease inhibition; Q9BQF6; recombinant SENP7, Z-RLRGG-aminoluciferin luminescence, 40 min; inhibition, % at 5 µM; hit rate 1.5% among 330,000; AID 434973;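 active means inhibition above about 50% at the single test dose, limit read from the data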
Target sequence (Q9BQF6 706-1050 limits assumed): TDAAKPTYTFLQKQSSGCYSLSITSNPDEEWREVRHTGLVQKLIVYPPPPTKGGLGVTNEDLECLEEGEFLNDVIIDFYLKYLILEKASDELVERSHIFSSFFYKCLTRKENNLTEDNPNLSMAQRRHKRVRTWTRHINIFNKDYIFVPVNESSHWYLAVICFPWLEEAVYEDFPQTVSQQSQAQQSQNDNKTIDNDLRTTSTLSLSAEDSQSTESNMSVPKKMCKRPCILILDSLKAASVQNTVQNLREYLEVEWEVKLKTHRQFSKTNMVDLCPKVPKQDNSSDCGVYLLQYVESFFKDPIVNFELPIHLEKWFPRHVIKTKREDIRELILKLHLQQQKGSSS
Apaf-1 inh: human Apaf-1 inhibition; inhibition, % at 20 µM; AID 489030; reconstituted apoptosome caspase-3 activity, DEVD-Rh110 fluorescence; O14727; hit rate 0.71% among 330,000; active means inhibition of at least 40% at 20 µM
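System – cell-free apoptosome with Apaf-1, procaspase-3 and caspase-9 · Buffer or medium – pH 7.5 Hepes buffer with CHAPS, BSA, DTT · Also added – cytochrome c with DEVD-Rh110 · Times – 30 min compound preincubation, 50 min activation, room temperature · Technique – Rh110 fluorescence intensity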
SENP8 block-2: SENP8 (human) protease inhibition; Q96LD8; recombinant SENP8, Nedd8 substrate fluorescence; inhibition, % at 20 µM; hit rate 0.64% among 360,000; AID 602440; in the data active means inhibition mostly above about 40%, no sharp cut-off; inactive means mostly below about 27%
SENP8 conf: confirmation of human SENP8 protease inhibitors. shares compounds with SENP7 inh. Recombinant SENP8, Z-RLRGG-aminoluciferin luminescence, 60 min. inhibition, % at 12.5 µM. hit rate 40% among 6,200;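 active means mean inhibition across replicates above about 50%, limit read from the data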
SENP6 conf: confirmation of human SENP6 protease inhibitors | shares compounds with SENP7 inh | inhibition, % at 12.5 µM | hit rate 58% among 6,200 | recombinant SENP6, Z-RLRGG-aminoluciferin luminescence | AID 488915
SENP7 confirm: human SENP7 inhibition, confirmed. shares compounds with SENP7 inh. recombinant SENP7, Z-RLRGG-aminoluciferin luminescence, 40 min. inhibition, % at 12.5 µM. hit rate 69% among 6,200
Casp3 SENP sel: caspase-3 inhibition (SENP selectivity assay). AID 488918. hit rate 60% among 6,200. shares compounds with SENP7 inh. inhibition, % at 12.5 µM. purified caspase-3, Z-DEVD-aminoluciferin luminescence, 60 min;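 active means mean inhibition above about 50%, limit read from the data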
Target sequence (P42574 28-227 limits assumed): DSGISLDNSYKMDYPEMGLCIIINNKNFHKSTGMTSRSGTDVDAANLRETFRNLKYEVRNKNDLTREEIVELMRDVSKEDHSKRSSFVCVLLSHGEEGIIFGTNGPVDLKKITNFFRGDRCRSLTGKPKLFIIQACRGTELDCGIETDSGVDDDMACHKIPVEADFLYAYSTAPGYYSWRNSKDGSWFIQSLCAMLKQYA
Luc interf: interferes with luciferase luminescence in SENP counter-screen. shares compounds with SENP7 inh. inhibition, % at 12.5 µM. Pre-incubated SENP8/Z-RLRGG-aminoluciferin, luciferase luminescence interference. hit rate 39% among 6,200;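 active means mean inhibition above about 50% when retested at one dose, limit read from the data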
Numbers stand for hits; – = inactive; · = no result given.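 How the source made its calls, unless noted: active means mean inhibition above about 50% in the one-dose retest (limit read from the data); inactive means the rest.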

SMILES | SENP1 inh | SENP8 block-1 | SENP6 block | SENP7 inh | Apaf-1 inh | SENP8 block-2 | SENP8 conf | SENP6 conf | SENP7 confirm | Casp3 SENP sel | Luc interf
Cc1ccnc(NC(=O)c2ccc3c(c2)NC(=O)C(C)S3)c1 (stereo unspecified) | – | – | 55.3 | – | – | – | – | – | – | – | –
CN(Cc1ccc(C(F)(F)F)cc1)C(=O)C1CC(=O)N(Cc2ccco2)C1 (stereo unspecified) | – | – | – | – | – | – | · | · | · | · | ·
Cc1cccc(-n2cc(-c3ccc([N+](=O)[O-])cc3)[nH]c2=S)c1 | – | – | – | – | – | – | · | · | · | · | ·
COC(=O)C1=C(C)N=c2s/c(=C/c3ccoc3)c(=O)n2C1c1ccccc1 (stereo unspecified) | – | – | – | – | – | – | · | · | · | · | ·
Cc1ccc(Nc2nc3nonc3[nH]c2=O)cc1Cl | – | 50.0 | 79.8 | – | – | – | 68.5 | 63.8 | 75.3 | – | 70.1
CC1CCCN(c2ccc3nc4ccccc4c(=O)n3n2)C1 (stereo unspecified) | – | – | 60.7 | – | – | – | – | 51.8 | 81.1 | 82.7 | –
CC(=O)Oc1ccc2nc(/C=C/c3ccccc3)oc(=O)c2c1 | – | 77.3 | – | 72.4 | – | – | – | – | – | 61.9 | 52.0
O=C(Nc1ccc(CSc2ccccc2)cc1)c1ccco1 | – | 69 | 84 | 89 | – | – | – | 63 | 95 | 72 | –
COc1cccc(NC(=O)Nc2ccccc2SC)c1 | – | 51.3 | – | – | – | – | 78.3 | 71.7 | 91.0 | 70.9 | 71.8
O=C(O)CCN1C(=O)/C(=C\c2cccc(Oc3ccccc3)c2)SC1=S | – | 96.3 | 96.8 | 62.2 | – | – | – | 100.7 | 103.5 | – | 90.1
O=C1c2ccccc2C(=O)N1/N=C/c1ccc(O)c(O)c1 | – | 50.7 | 65.6 | – | – | – | – | – | 82.2 | 70.0 | 64.4
Cc1cc(C)c(-c2csc(NC(=O)C3=COCCO3)n2)c(C)c1 | – | – | – | – | – | – | · | · | · | · | ·
Cc1ccc(-n2ncc3c(N4CCCC(C)C4)ncnc32)c(C)c1 (stereo unspecified) | – | – | – | – | – | – | · | · | · | · | ·
Fc1ccc(N/N=C/C=C/c2ccccc2)c(F)c1 | – | – | – | – | – | – | · | · | · | · | ·
CC1(C(=O)NS(=O)(=O)c2cccc(C#N)c2)CCN1C(=O)CCC1CCCC1 (stereo unspecified) | – | · | · | · | · | – | · | · | · | · | ·
C=CCn1c(SCC(=O)Nc2ccc(NC(=O)c3ccco3)c(OC)c2)nnc1-c1ccncc1 | – | – | 74.1 | – | – | – | – | – | – | – | –
C/C(CC(=O)Nc1ccc(F)cc1)=N\NC(=O)c1ccccn1 | – | – | – | – | – | – | · | · | · | · | ·
CCCCC1Cc2[nH]c(=S)[nH]c(=O)c2C(c2cccc3ccccc23)O1 (stereo unspecified) | – | · | · | · | · | – | · | · | · | · | ·
CN(Cc1ccccc1)C(=O)c1cccc(NC(=O)Cc2ccc(NC(=O)C3CCCN(C(=O)C4CCCC4)C3)cc2)c1 (stereo unspecified) | – | · | · | · | · | – | · | · | · | · | ·
O=C(O)CCN1C(=O)/C(=C\c2ccncc2)SC1=S | – | – | – | – | – | – | · | · | · | · | ·
CCOCCOc1cccc(C(=O)NC(c2ccccc2)c2ccccc2)c1 | – | – | – | – | – | – | · | · | · | · | ·
O=C(N/N=C/c1c(O)ccc2ccccc12)c1[nH]ncc1Br | – | – | 51 | – | – | – | – | – | 77 | – | –
Cc1ccc(N=Nc2c(C)[nH]n(C(N)=S)c2=O)cc1C | – | 78 | 90 | 78 | – | 57 | 61 | 54 | 67 | 73 | –
N#C/C(=C\c1ccco1)c1nc2ccccc2s1 | – | 87 | 89 | 88 | – | – | 88 | 91 | 97 | 84 | –
CSc1ccc(C2NN=C(c3ccccc3)S2)cc1 (stereo unspecified) | – | 93 | 92 | 99 | – | – | 52 | 53 | – | 60 | –
SMILES | SENP1 inh | SENP8 block-1 | SENP6 block | SENP7 inh | Apaf-1 inh | SENP8 block-2 | SENP8 conf | SENP6 conf | SENP7 confirm | Casp3 SENP sel | Luc interf
Cc1nc(-c2coc3cc(OCC(=O)O)ccc3c2=O)cs1 | – | – | 65 | – | – | – | 57 | 54 | 86 | 88 | 63
CCCOc1cccc(C(=O)N/N=C/c2ccoc2)c1 | – | – | – | – | – | – | · | · | · | · | ·
c1ccc(-c2cc(-c3ccccc3)ncn2)cc1 | – | – | – | – | – | – | · | · | · | · | ·
CCc1nc2ccc(C(=O)NCCN3CCNC3=O)cn2c1N(CC)CCOC | – | · | · | · | · | – | · | · | · | · | ·
Cc1nc2ccc(C(=O)OCc3ccccc3Br)cc2nc1C | – | – | 67.3 | 56.2 | – | – | – | – | – | – | –
Cc1cccc(Nc2nc3ccccc3s2)c1C | – | 65 | 69 | 83 | – | – | – | 74 | 94 | 59 | –
Cc1[nH]n(-c2ccccc2)c(=O)c1N=Nc1cccc(Cl)c1 | – | – | – | – | – | – | · | · | · | · | ·
CC1CCN(c2ccc(NC(=O)c3ccc(Br)o3)cc2)CC1 | – | 56.0 | 80.9 | 87.9 | – | – | – | – | – | – | –
CC[N+](CC)(CC)CCCCOc1ccc2c(c1)C(=O)c1cc(OCCCC[N+](CC)(CC)CC)ccc1-2 | – | – | – | – | – | – | · | · | · | · | ·
COc1cccc(C(=O)O/N=C(\N)c2ccccn2)c1OC | – | 59 | 76 | 73 | – | – | 69 | 68 | 92 | 92 | 79
COc1ncccc1-c1cc2nc(NCCNC(C)=O)n(C)c(=O)c2s1 | – | · | · | · | · | – | · | · | · | · | ·
CCOc1ccc(NC(=O)c2ccc(OC)cc2)cc1 | – | – | – | – | – | – | · | · | · | · | ·
CC(=O)Oc1ccc2cc(-c3ccccc3)c(=O)oc2c1 | – | 86 | 93 | 85 | – | – | – | – | 50 | – | –
O=C(Nc1cccc(OC(F)(F)F)c1)c1cccc2c(-c3cccnc3)coc12 | – | · | · | · | · | – | · | · | · | · | ·
COCCCN1C(=O)C(CC(=O)NC2CCCCC2)CC(C(=O)N(C)C)=C1C (stereo unspecified) | – | · | · | · | · | – | · | · | · | · | ·
Cc1ccccc1C(=O)Nc1ccc(Br)c(C)n1 | – | – | 59 | 66 | – | – | 61 | 62 | 87 | 65 | 58

Screening data (PubChem)
